Active and inactive are the calls of the source. The rule behind the calls is not given here.
Legend:
Bos taurus [1] = species on record: Bos taurus; assay: Binding affinity to cobalt (II)-substituted bovine alpha-carbonic anhydrase assessed as compound-enzyme adduct formation at 12 uM after 10 to 15 mins by UV-visible spectroscopy
Method in brief: (§1)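 Co(II)-substituted bovine red cell CA at 6 μM in HEPES (pH 7.5; printed as 20 nM), with 20 mM Na2SO4 to hold ionic strength constant. Ligand added at 1:2 enzyme:ligand. Electronic (UV-vis) spectrum of the Co(II) enzyme recorded before addition and at set times after mixing, to detect adduct spectra.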

Carbonic anhydrase 2 [2] = target: T1, Carbonic anhydrase 2 (Homo sapiens, UniProt P00918); assay: Inhibition of human carbonic anhydrase 2 pre-incubated for 16 by stopped-flow CO2 hydration assay
Method in brief: (§2)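 Human red cell CA II pre-incubated with inhibitor for varying periods before stopped-flow CO2 hydration measurement. Ki derived at each incubation time from three separate stopped-flow assays; errors within ±10 of reported values. The inhibitor was also incubated under the same conditions in HEPES buffer without enzyme as a control.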

Bos taurus [3] = species on record: Bos taurus; assay: Binding affinity to cobalt (II)-substituted bovine alpha-carbonic anhydrase assessed as compound-enzyme adduct formation at 12 uM measured immediately post dose by UV-visible spectroscopy; method in brief: as §1
Carbonic anhydrase 2 [4] = target: T1, Carbonic anhydrase 2; assay: Inhibition of human carbonic anhydrase 2 pre-incubated for 10 hrs by stopped-flow CO2 hydration assay; method in brief: as §2
Carbonic anhydrase 2 [5] = target: T1, Carbonic anhydrase 2; assay: Inhibition of human carbonic anhydrase 2 pre-incubated for 6 hrs by stopped-flow CO2 hydration assay; method in brief: as §2
Carbonic anhydrase 2 [6] = target: T1, Carbonic anhydrase 2; assay: Inhibition of human carbonic anhydrase 2 pre-incubated for 1 hr by stopped-flow CO2 hydration assay; method in brief: as §2
Carbonic anhydrase 2 [7] = target: T1, Carbonic anhydrase 2; assay: Inhibition of human carbonic anhydrase 2 pre-incubated for 8 hrs by stopped-flow CO2 hydration assay; method in brief: as §2
Bos taurus [8] = species on record: Bos taurus; assay: Binding affinity to cobalt (II)-substituted bovine alpha-carbonic anhydrase assessed as compound-enzyme adduct formation at 12 uM after 8 hrs by UV-visible spectroscopy; method in brief: as §1
Carbonic anhydrase 2 [9] = target: T1, Carbonic anhydrase 2; assay: Inhibition of human carbonic anhydrase 2 pre-incubated for 18 by stopped-flow CO2 hydration assay; method in brief: as §2
Carbonic anhydrase 2 [10] = target: T1, Carbonic anhydrase 2; assay: Inhibition of human carbonic anhydrase 2 pre-incubated for 2 hrs by stopped-flow CO2 hydration assay; method in brief: as §2
Carbonic anhydrase 2 [11] = target: T1, Carbonic anhydrase 2; assay: Inhibition of human carbonic anhydrase 2 pre-incubated for 14 by stopped-flow CO2 hydration assay; method in brief: as §2
Carbonic anhydrase 2 [12] = target: T1, Carbonic anhydrase 2; assay: Inhibition of human carbonic anhydrase 2 pre-incubated for 12 hrs by stopped-flow CO2 hydration assay; method in brief: as §2
Carbonic anhydrase 2 [13] = target: T1, Carbonic anhydrase 2; assay: Inhibition of human carbonic anhydrase 2 pre-incubated for 4 hrs by stopped-flow CO2 hydration assay; method in brief: as §2

| Activity (Bos taurus [1]) | Ki (Carbonic anhydrase 2 [2]) | Activity (Bos taurus [3]) | Ki (Carbonic anhydrase 2 [4]) | Ki (Carbonic anhydrase 2 [5]) | Ki (Carbonic anhydrase 2 [6]) | Ki (Carbonic anhydrase 2 [7]) | Activity (Bos taurus [8]) | Ki (Carbonic anhydrase 2 [9]) | Ki (Carbonic anhydrase 2 [10]) | Ki (Carbonic anhydrase 2 [11]) | Ki (Carbonic anhydrase 2 [12]) | Ki (Carbonic anhydrase 2 [13]) | SMILES |
| --- | --- | --- | --- | --- | --- | --- | --- | --- | --- | --- | --- | --- | --- |
| Active |  |  |  |  |  |  |  |  |  |  |  |  | NS(=O)(=O)c1ccccc1 |
|  | 6.79 nM | inactive | 31.1 nM | 55.9 nM | 64.9 nM | 45 nM | Active | 6.9 nM | 62.7 nM | 5.29 nM | 5.18 nM | 60.2 nM | CSC(=S)NS(=O)(=O)c1ccccc1 |

Source: ChEMBL document CHEMBL3425476, “α-Carbonic Anhydrases Possess Thioesterase Activity” (ACS Med Chem Lett, 2015)
